Experimental findings from ChEMBL document CHEMBL1133862, “Synthesis and binding affinities of 2 beta-(3-iodoallyloxycarbonyl)-3 beta-(4-substituted-aryl)tropane analogues as ligands for the dopamine transporter studies” (Bioorg Med Chem Lett, 2001) are described below.

The target in test [1] is Sodium-dependent dopamine transporter (Rattus norvegicus, UniProt P23977). In words: Inhibition of [3H]WIN-35428 binding to Dopamine transporter in rat striatal synaptic membranes. The test is classed as cell membranes, Membrane.
In test [2] the target is Sodium-dependent dopamine transporter (Rattus norvegicus) (UniProt P23977). In words: Ratio of binding affinity of E isomer to that ofZ isomer towards the dopamine transporter expressed as IC50(E)/IC50(Z). In outline:
(§1)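 Ratio of IC50 values for the E and Z isomers bearing the same para substituent on the 3β-phenyl ring. Both IC50s come from rat striatal membrane competition binding against 3 nM [3H]WIN 35,428, with 13 concentrations from 10^-12 to 10^-4 M and (−)-cocaine defining nonspecific binding.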

Test [3] has the same target. The test can be described thus: Ratio of binding affinity of E isomer to that of Z isomer towards the dopamine transporter expressed as IC50(E)/IC50(Z). In outline:
as §1

Sequence of Sodium-dependent dopamine transporter (Rattus norvegicus) (P23977 whole entry): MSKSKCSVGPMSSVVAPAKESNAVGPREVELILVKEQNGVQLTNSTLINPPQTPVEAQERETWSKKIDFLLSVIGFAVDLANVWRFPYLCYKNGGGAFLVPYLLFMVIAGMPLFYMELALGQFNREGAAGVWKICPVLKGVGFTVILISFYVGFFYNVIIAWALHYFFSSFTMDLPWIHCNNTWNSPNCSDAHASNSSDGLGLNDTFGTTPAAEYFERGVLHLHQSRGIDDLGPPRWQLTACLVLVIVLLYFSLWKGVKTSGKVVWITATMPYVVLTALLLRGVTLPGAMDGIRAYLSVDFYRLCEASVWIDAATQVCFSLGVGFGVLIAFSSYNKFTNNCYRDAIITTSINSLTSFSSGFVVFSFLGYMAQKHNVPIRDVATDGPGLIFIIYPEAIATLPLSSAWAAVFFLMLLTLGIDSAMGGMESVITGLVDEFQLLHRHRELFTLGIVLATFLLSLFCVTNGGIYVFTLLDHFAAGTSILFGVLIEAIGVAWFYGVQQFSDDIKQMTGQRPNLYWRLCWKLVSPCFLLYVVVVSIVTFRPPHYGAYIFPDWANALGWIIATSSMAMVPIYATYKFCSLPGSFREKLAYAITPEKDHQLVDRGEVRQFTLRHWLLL
Sequence of Sodium-dependent dopamine transporter (P23977 whole entry): as above

With `CN1C2CCC1C(C(=O)OC/C=C/I)C(c1ccc(Cl)cc1)C2` (stereo not drawn), in test [1], the IC50 was 0.0466 µM.
The compound `COC(=O)C1C(c2ccc(Cl)cc2)CC2CCC1N2C/C=C/I` (stereo not drawn) displayed an IC50 in test [1] of 0.0061 µM. This IC50 lies about 7.6-fold lower than the previous one.
Regarding `Cc1ccc(C2CC3CCC(C2C(=O)OC/C=C\I)N3C)cc1` (stereo not drawn), the IC50 in test [1] was determined as 0.0392 µM. Also, the Ratio in test [2] turned out to be 4.84.
For the compound `CN1C2CCC1C(C(=O)OC/C=C/I)C(c1ccccc1)C2` (stereo not drawn), the IC50 in test [1] stood at 0.876 µM. This lies in the sub-micromolar range.
`CN1C2CCC1C(C(=O)OC/C=C\I)C(c1ccc(F)cc1)C2` (stereo not drawn) gave an IC50 in test [1] of 0.356 µM. Besides, the Ratio in test [2] was 1.59.
Compound `CN1C2CCC1C(C(=O)OC/C=C/I)C(c1ccc(F)cc1)C2` (stereo not drawn) showed a half-inhibitory concentration (IC50) in test [1] of 0.567 µM.
On the same count and under the same terms, then `Cc1ccc(C2CC3CCC(C2C(=O)OC/C=C/I)N3C)cc1` (stereo not drawn), with 0.19 µM.
Compound `CN1C2CCC1C(C(=O)OC/C=C\I)C(c1ccccc1)C2` (stereo not drawn) came in with an IC50 in test [1] of 0.308 µM. Moreover, the Ratio in test [3] was 2.84.
In test [1], `CN1C2CCC1C(C(=O)OC/C=C\I)C(c1ccc(Cl)cc1)C2` (stereo not drawn) returned an IC50 of 0.0249 µM. Moreover, in test [2], the Ratio was determined as 1.87.
